# Measured values published in ChEMBL document CHEMBL4028861, “Selective Nonsteroidal Glucocorticoid Receptor Modulators for the Inhaled Treatment of Pulmonary Diseases” (J Med Chem, 2017).
# Assays:
# [1] = Lipophilicity, log D of the compound by chromatography; assay type: physicochemical
# [2] = Solubility of the compound in phosphate buffer at pH 7.4 using solid sample at 23 degreeC; assay type: physicochemical
# Summary of the method: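 Solubility measured in 0.1 M phosphate buffer at pH 7.4 and 23 °C, starting from crystalline solid.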
# [3] = Solubility of the compound in phosphate buffer at pH 7.4 using liquid sample at 20 degreeC; assay type: physicochemical
# Summary of the method: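 Solubility measured in 0.1 M phosphate buffer at pH 7.4 and 20 °C, starting from a 10 mM DMSO stock solution.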
# [4] = Intrinsic clearance in human hepatocytes assessed per million cells; assay type: ADME, cell-based, Hepatocyte; conditions: read-out: CLH
# Lung [5] = test: Drug uptake in Wistar Han rat lung at 0.1 umol/kg, administered as dry powder inhalation after 4 hrs by LC-MS/MS analysis; assay type: ADME; conditions: in vivo, inhaled_or_intranasal
# Lung [6] = test: Drug uptake in Wistar Han rat lung at 0.1 umol/kg, administered as dry powder inhalation after 24 hrs by LC-MS/MS analysis; assay type: ADME, tissue-based; conditions: in vivo, inhaled_or_intranasal
# [7] = Mean residence time in Wistar Han rat lung at 0.1 umol/kg, administered as dry powder inhalation by LC-MS/MS analysis; assay type: ADME, tissue-based; conditions: inhaled or intranasal
# [8] = Thermodynamic solubility of the compound in human intestinal fluid; assay type: physicochemical; conditions: read-out: Therm_solubility
# [9] = Apparent terminal half life in Wistar Han rat lung at 0.1 umol/kg, administered as dry powder inhalation by LC-MS/MS analysis; assay type: ADME; conditions: inhaled or intranasal, read-out: betat1/2(app) (converted)
# [10] = Volume of distribution at steady state in Wistar Han rat at 1 umol/kg, iv administered as bolus dose by LC-MS/MS analysis; assay type: ADME, organism-based; conditions: in vivo, read-out: Vdss
# Rattus norvegicus = test: Toxicity in inhaled CRL:CD Sprague Dawley rat model of sephadex induced lung edema assessed as induction of thymic involution administered once per day for 3 days; conditions: in vivo, inhaled_or_intranasal, 72 h
# Summary of the method: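 Thymic involution scored in the same Sephadex-challenged rats dosed by inhalation, as a sensitive marker of systemic GR agonism.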
# [11] = Cmax in Wistar Han rat plasma at 0.1 umol/kg, administered as dry powder inhalation by LC-MS/MS analysis; assay type: ADME; set-up: dose 0.1 umol/kg, route respiratory (INHALATION); conditions: inhaled or intranasal
# [12] = Terminal half life in Wistar Han rat 1 umol/kg, iv administered as bolus dose by LC-MS/MS analysis; assay type: ADME, organism-based; conditions: in vivo, read-out: beta t1/2 (converted)
# [13] = Oral bioavailability in Wistar Han rat administered via gavage by LC-MS/MS analysis; assay type: ADME, organism-based; conditions: in vivo
# [14] = AUC (0 to infinity) in Wistar Han rat lung at 0.1 umol/kg, administered as dry powder inhalation by LC-MS/MS analysis; assay type: ADME; set-up: dose 0.1 umol/kg, route respiratory (INHALATION), time infinity; conditions: inhaled or intranasal
# [15] = Intrinsic clearance in Wistar Han rat hepatocytes assessed per 10^6 cells; assay type: ADME, cell-based, Hepatocyte; conditions: read-out: CLH
# [16] = Clearance in Wistar Han rat at 1 umol/kg, iv administered as bolus dose by LC-MS/MS analysis; assay type: ADME, organism-based; conditions: in vivo
Compound,chromatographic logD [1],solubility thermodynamic [2] [µM],solubility [3] [µM],hepatocyte CLint [4] [µL/min/1e6 cells],Drug uptake (Lung [5]) [%ID],Drug uptake (Lung [6]) [%ID],MRT [7] [h],solubility thermodynamic [8] [µM],half-life [9] [h],Vd [10] [L/kg],ED25 (Rattus norvegicus) [mg/kg],Cmax [11] [nM],half-life [12] [h],bioavailability [13] [%],AUC(0-inf) [14] [µM·h],hepatocyte CLint [15] [µL/min/1e6 cells],clearance [16] [mL/min/kg]
C[C@H](NC(=O)C(C)(F)F)[C@H](Oc1ccc2c(cnn2-c2cccc(C(=O)N[C@H]3CCS(=O)(=O)C3)c2)c1)c1ccc2c(c1)OCCO2,3.6,0.68,0.01,23,–,–,–,–,–,–,–,–,–,–,–,–,–
C[C@H](NC(=O)C(C)(F)F)[C@H](Oc1ccc2c(cnn2-c2cccc(C(=O)N[C@@H]3CCS(=O)(=O)C3)c2)c1)c1ccc2c(c1)OCCO2,3.6,< 0.1,< 0.01,22,93,91,210,0.3,179,2.8,> 0.13,4.9,0.3,< 0.1,5200,31,–
C[C@H](NC(=O)C(C)(F)F)[C@H](Oc1ccc2c(cnn2-c2cccc(C(=O)N[C@H]3CCOC3)c2)c1)c1ccc2c(c1)OCCO2,3.7,0.09,1.3,30,–,–,–,–,–,–,–,–,–,–,–,–,–
C[C@H](NC(=O)C(C)(F)F)[C@H](Oc1ccc2c(cnn2-c2cccc(C(=O)N[C@H]3CCOC3)c2)c1)c1ccc2c(c1)OCOC2,3.6,0.03,0.11,26,–,–,–,–,–,–,–,–,–,–,–,–,–
C[C@H](NC(=O)C(C)(F)F)[C@H](Oc1ccc2c(cnn2-c2cccc(C(=O)NCc3cccnc3)c2)c1)c1ccc2c(c1)OCCO2,3.7,0.23,< 0.1,21,4.1,0.18,2.6,2.1,4.9,0.97,0.012,21,0.2,0.16,26,25,68
C[C@H](NC(=O)C(C)(F)F)[C@H](Oc1ccc2c(cnn2-c2cccc(C(=O)NCc3cccnc3)c2)c1)c1ccc2c(c1)OCOC2,3.6,0.02,< 0.1,21,41,8.6,10,1.3,9,0.81,0.027,12,0.1,0.3,190,25,73
C[C@H](NC(=O)C(C)(F)F)[C@H](Oc1ccc2c(cnn2-c2cccc(C(=O)N[C@@H]3CCOC3=O)c2)c1)c1ccc2c(c1)OCCO2,3.6,0.22,0.16,17,–,–,–,–,–,–,–,–,–,–,–,–,–
C[C@H](NC(=O)C(F)(F)F)[C@H](Oc1ccc2c(cnn2-c2ccc(F)cc2)c1)c1ccccc1,6.1,–,–,< 2.1,–,–,–,–,–,–,–,–,–,–,–,–,–
C[C@H](NC(=O)C(C)(F)F)[C@H](Oc1ccc2c(cnn2-c2cccc(C(=O)N[C@@H]3CCOC3=O)c2)c1)c1ccccc1,3.9,0.12,2,–,–,–,–,–,–,–,–,–,–,–,–,–,–
C[C@H](NC(=O)C(F)(F)F)[C@H](Oc1ccc2c(cnn2-c2ccc(F)cc2)c1)c1ccc2c(c1)OCCO2,5.7,–,–,–,–,–,–,–,–,–,–,–,–,–,–,–,–
C[C@H](NC(=O)C(C)(F)F)[C@H](Oc1ccc2c(cnn2-c2ccc(F)cc2)c1)c1ccc2c(c1)COCO2,5.4,–,–,20,–,–,–,–,–,–,–,–,–,–,–,–,–
C[C@H](NC(=O)C(C)(F)F)[C@H](Oc1ccc2c(cnn2-c2cccc(C(=O)N3CCC[C@@H]3C(N)=O)c2)c1)c1ccc2c(c1)OCCO2,2.9,–,47,11,–,–,–,–,–,–,–,–,–,–,–,–,–
C[C@H](NC(=O)C(C)(F)F)[C@H](Oc1ccc2c(cnn2-c2cccc(C(=O)N3CCC[C@H]3C(N)=O)c2)c1)c1ccccc1,3.3,–,85,–,–,–,–,–,–,–,–,–,–,–,–,–,–
